Source: ChEMBL document CHEMBL1687778, “Genetic determinants involved in the susceptibility of Pseudomonas aeruginosa to beta-lactam antibiotics” (2010)
In brackets after ≈: the same amount, converted by molar mass.

Experiments:
Pseudomonas aeruginosa [1] = assay: Antimicrobial activity against wild type Pseudomonas aeruginosa PA14 by Etest method; assay type: functional
Summary of the method: (§1)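 Etest MIC. Overnight LB cultures at 37°C were diluted in sterile 0.85% NaCl to about 1 × 10^7 CFU/ml. 100 µl was spread on Mueller-Hinton agar, one strip was placed per plate, and plates were incubated at 37°C for 18 h. Equal cell numbers were seeded per plate, and results were verified in triplicate. PA14 wild type was included in each set as a susceptibility control.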

Pseudomonas aeruginosa [2] = assay: Antimicrobial activity against Pseudomonas aeruginosa PA14 PA0958 harboring oprD mutant gene by Etest method; assay type: functional
Summary of the method: (§2)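 Overnight LB cultures (37°C) diluted in sterile 0.85% NaCl to about 1 × 10^7 CFU/ml. 100 µl spread on Mueller-Hinton agar, one Etest strip per plate, 18 h at 37°C. Ceftazidime, imipenem and meropenem tested. Wild-type PA14 plate included in each set. Each mutant verified in triplicate.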

Pseudomonas aeruginosa [3] = assay: Antimicrobial activity against Pseudomonas aeruginosa PA14 PA1348 harboring mutation in conserved hypothetical protein by Etest method; assay type: functional; summary of the method: as §2
Pseudomonas aeruginosa [4] = assay: Antimicrobial activity against Pseudomonas aeruginosa PA14 PA14_15600 harboring mutation in conserved hypothetical protein by Etest method; assay type: functional; summary of the method: as §2
Pseudomonas aeruginosa [5] = assay: Antimicrobial activity against Pseudomonas aeruginosa PA14 PA14_43090 harboring mutation in hypothetical protein by Etest method; assay type: functional; summary of the method: as §2
Pseudomonas aeruginosa [6] = assay: Antimicrobial activity against Pseudomonas aeruginosa PA14 PA2487 harboring mutation in hypothetical protein by Etest method; assay type: functional; summary of the method: as §2
Pseudomonas aeruginosa [7] = assay: Antimicrobial activity against Pseudomonas aeruginosa PA14 PA2621 harboring clpS mutant gene by Etest method; assay type: functional; summary of the method: as §2
Pseudomonas aeruginosa [8] = assay: Antimicrobial activity against Pseudomonas aeruginosa PA14 PA2797 harboring mutation in putative anti-anti-sigma factor by Etest method; assay type: functional; summary of the method: as §2
Pseudomonas aeruginosa [9] = assay: Antimicrobial activity against Pseudomonas aeruginosa PA14 PA3141 harboring wbpM mutant gene by Etest method; assay type: functional; summary of the method: as §2
Pseudomonas aeruginosa [10] = assay: Antimicrobial activity against Pseudomonas aeruginosa PA14 PA3667 harboring mutation in putative cysteine sulfinate desulfinase by Etest method; assay type: functional; summary of the method: as §1
Pseudomonas aeruginosa [11] = assay: Antimicrobial activity against Pseudomonas aeruginosa PA14 PA4748 harboring tpiA mutant gene by Etest method; assay type: functional; summary of the method: as §1
Pseudomonas aeruginosa [12] = assay: Antimicrobial activity against Pseudomonas aeruginosa PA14 PA5002 harboring mutation in hypothetical protein by Etest method; assay type: functional; summary of the method: as §1
Pseudomonas aeruginosa [13] = assay: Antimicrobial activity against Pseudomonas aeruginosa PA14 PA5003 harboring mutation in conserved hypothetical protein by Etest method; assay type: functional; summary of the method: as §1
Pseudomonas aeruginosa [14] = assay: Antimicrobial activity against Pseudomonas aeruginosa PA14 PA5192 harboring pckA mutant gene by Etest method; assay type: functional; summary of the method: as §1
Pseudomonas aeruginosa [15] = assay: Antimicrobial activity against Pseudomonas aeruginosa PA14 PA0402 harboring pyrB mutant gene by Etest method; assay type: functional; summary of the method: as §2
Pseudomonas aeruginosa [16] = assay: Antimicrobial activity against Pseudomonas aeruginosa PA14 PA0764 harboring mucB mutant gene by Etest method; assay type: functional; summary of the method: as §2
Pseudomonas aeruginosa [17] = assay: Antimicrobial activity against Pseudomonas aeruginosa PA14 PA0766 harboring mucD mutant gene by Etest method; assay type: functional; summary of the method: as §2
Pseudomonas aeruginosa [18] = assay: Antimicrobial activity against Pseudomonas aeruginosa PA14 PA0770 harboring rnc mutant gene by Etest method; assay type: functional; summary of the method: as §2
Pseudomonas aeruginosa [19] = assay: Antimicrobial activity against Pseudomonas aeruginosa PA14 PA1011 harboring mutation in putative lipoprotein by Etest method; assay type: functional; summary of the method: as §2
Pseudomonas aeruginosa [20] = assay: Antimicrobial activity against Pseudomonas aeruginosa PA14 PA14_59780 harboring rcsC mutant gene by Etest method; assay type: functional; summary of the method: as §2
Pseudomonas aeruginosa [21] = assay: Antimicrobial activity against Pseudomonas aeruginosa PA14 PA1483 harboring cycH mutant gene by Etest method; assay type: functional; summary of the method: as §2
Pseudomonas aeruginosa [22] = assay: Antimicrobial activity against Pseudomonas aeruginosa PA14 PA2615 harboring ftsK mutant gene by Etest method; assay type: functional; summary of the method: as §2
Pseudomonas aeruginosa [23] = assay: Antimicrobial activity against Pseudomonas aeruginosa PA14 PA3050 harboring pyrD mutant gene by Etest method; assay type: functional; summary of the method: as §2
Pseudomonas aeruginosa [24] = assay: Antimicrobial activity against Pseudomonas aeruginosa PA14 PA3433 harboring mutation in putative transcriptional regulator, LysR family by Etest method; assay type: functional; summary of the method: as §1
Pseudomonas aeruginosa [25] = assay: Antimicrobial activity against Pseudomonas aeruginosa PA14 PA3800 harboring mutation in conserved hypothetical protein by Etest method; assay type: functional; summary of the method: as §1
Pseudomonas aeruginosa [26] = assay: Antimicrobial activity against Pseudomonas aeruginosa PA14 PA3818 harboring suhB mutant gene by Etest method; assay type: functional; summary of the method: as §1
Pseudomonas aeruginosa [27] = assay: Antimicrobial activity against Pseudomonas aeruginosa PA14 PA4088 harboring mutation in putative aminotransferase by Etest method; assay type: functional; summary of the method: as §1
Pseudomonas aeruginosa [28] = assay: Antimicrobial activity against Pseudomonas aeruginosa PA14 PA4745 harboring nusA mutant gene by Etest method; assay type: functional; summary of the method: as §1
Pseudomonas aeruginosa [29] = assay: Antimicrobial activity against Pseudomonas aeruginosa PA14 PA5130 harboring mutation in putative rhodanese-like domain protein by Etest method; assay type: functional; summary of the method: as §1
Pseudomonas aeruginosa [30] = assay: Antimicrobial activity against Pseudomonas aeruginosa PA14 PA5366 harboring pstB mutant gene by Etest method; assay type: functional; summary of the method: as §1
Pseudomonas aeruginosa [31] = assay: Antimicrobial activity against wild type Pseudomonas aeruginosa by Etest method
Pseudomonas aeruginosa [32] = assay: Antimicrobial activity against wild type Pseudomonas aeruginosa harboring pBBR1MCS-3 by Etest method
Pseudomonas aeruginosa [33] = assay: Antimicrobial activity against Pseudomonas aeruginosa harboring algU mutant gene by Etest method; assay type: functional; summary of the method: as §1
Pseudomonas aeruginosa [34] = assay: Antimicrobial activity against Pseudomonas aeruginosa harboring pBBR1MCS-3 expressing algU mutant gene by Etest method; assay type: functional
Summary of the method: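 Etest MIC run in triplicate on a plasmid-carrying strain. The Mueller-Hinton agar contained tetracycline at 20 µg/ml for plasmid maintenance. The inoculum was about 1 × 10^7 CFU/ml in 0.85% NaCl, from an overnight LB culture grown at 37°C; 100 µl was spread per plate. One strip was placed per plate, with incubation at 37°C for 18 h.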

Pseudomonas aeruginosa [35] = assay: Antimicrobial activity against Pseudomonas aeruginosa PA14 PA14_23430 harboring mutation in putative heparinase by Etest method; assay type: functional; summary of the method: as §2

For C[C@@H](O)[C@H]1C(=O)N2C(C(=O)O)=C(SCCNC=N)C[C@H]12 [IMIPENEM ANHYDROUS], the MIC (Pseudomonas aeruginosa [1]) was 0.5 µg/mL (≈ 1.67 µM), the MIC (Pseudomonas aeruginosa [2]) was 2 µg/mL (≈ 6.68 µM) and the MIC (Pseudomonas aeruginosa [3]) was 0.5 µg/mL (≈ 1.67 µM). For the same compound, the MIC (Pseudomonas aeruginosa [4]) was 0.5 µg/mL (≈ 1.67 µM), the MIC (Pseudomonas aeruginosa [5]) was 0.38 µg/mL (≈ 1.27 µM) and the MIC (Pseudomonas aeruginosa [6]) was 0.5 µg/mL (≈ 1.67 µM). The MIC (Pseudomonas aeruginosa [7]) was 0.38 µg/mL (≈ 1.27 µM), the MIC (Pseudomonas aeruginosa [8]) was 0.5 µg/mL (≈ 1.67 µM) and the MIC (Pseudomonas aeruginosa [9]) was 0.5 µg/mL (≈ 1.67 µM). It also gave an MIC (Pseudomonas aeruginosa [10]) of 0.75 µg/mL (≈ 2.51 µM), an MIC (Pseudomonas aeruginosa [11]) of 0.38 µg/mL (≈ 1.27 µM) and an MIC (Pseudomonas aeruginosa [12]) of 0.38 µg/mL (≈ 1.27 µM). The MIC (Pseudomonas aeruginosa [13]) was 0.5 µg/mL (≈ 1.67 µM), the MIC (Pseudomonas aeruginosa [14]) was 0.38 µg/mL (≈ 1.27 µM) and the MIC (Pseudomonas aeruginosa [15]) was 0.38 µg/mL (≈ 1.27 µM). It also gave an MIC (Pseudomonas aeruginosa [16]) of 0.25 µg/mL (≈ 0.835 µM), an MIC (Pseudomonas aeruginosa [17]) of 0.25 µg/mL (≈ 0.835 µM) and an MIC (Pseudomonas aeruginosa [18]) of 0.75 µg/mL (≈ 2.51 µM). For the same compound, the MIC (Pseudomonas aeruginosa [19]) was 0.5 µg/mL (≈ 1.67 µM), the MIC (Pseudomonas aeruginosa [20]) was 0.5 µg/mL (≈ 1.67 µM) and the MIC (Pseudomonas aeruginosa [21]) was 0.5 µg/mL (≈ 1.67 µM). The MIC (Pseudomonas aeruginosa [22]) was 0.19 µg/mL (≈ 0.635 µM), the MIC (Pseudomonas aeruginosa [23]) was 0.25 µg/mL (≈ 0.835 µM) and the MIC (Pseudomonas aeruginosa [24]) was 0.19 µg/mL (≈ 0.635 µM). For the same compound, the MIC (Pseudomonas aeruginosa [25]) was 0.38 µg/mL (≈ 1.27 µM), the MIC (Pseudomonas aeruginosa [26]) was 0.38 µg/mL (≈ 1.27 µM) and the MIC (Pseudomonas aeruginosa [27]) was 0.38 µg/mL (≈ 1.27 µM). It also gave an MIC (Pseudomonas aeruginosa [28]) of 0.25 µg/mL (≈ 0.835 µM), an MIC (Pseudomonas aeruginosa [29]) of 0.19 µg/mL (≈ 0.635 µM) and an MIC (Pseudomonas aeruginosa [30]) of 0.25 µg/mL (≈ 0.835 µM). The MIC (Pseudomonas aeruginosa [31]) was 0.5 µg/mL (≈ 1.67 µM), the MIC (Pseudomonas aeruginosa [32]) was 0.5 µg/mL (≈ 1.67 µM) and the MIC (Pseudomonas aeruginosa [33]) was 0.38 µg/mL (≈ 1.27 µM). For the same compound, the MIC (Pseudomonas aeruginosa [34]) was 0.38 µg/mL (≈ 1.27 µM) and the MIC (Pseudomonas aeruginosa [35]) was 0.38 µg/mL (≈ 1.27 µM).
